# Key:
# [1] = tested on: Mus musculus; experiment: In vivo antitumor activity against murine pancreatic adenocarcinoma and measured as number of deaths on a schedule of 5-10 day and at a total dose of 270 mg/kg; assay type: ADME, organism-based; design: dose 270 mg/kg
# Outline: (§1)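 Mice bearing drug-sensitive murine pancreatic adenocarcinoma Panc-03 were dosed on the listed days at the listed total doses. Dosing solutions were made in water from stock solutions and injected within 20 min. Chlorohydrin solutions were acidified with 0.05% citric acid. Tolerance was recorded as body weight loss and number of deaths.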
# [2] = tested on: Mus musculus; experiment: Ratio of the median tumor weight in the treatment group over the median tumor weight in the control group on a schedule of 5-10 day and at a total dose of 402 mg/kg; assay type: functional
# Outline: (§2)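 Murine pancreatic adenocarcinoma Panc-03 tumors in mice. T/C is the median tumor weight of the treated group over that of controls, ×100, taken when control median tumor weight reaches 1 g. T/C ≤42% counts as significant antitumor activity. Dosing solutions were prepared aqueous from stock solutions and injected within 20 min.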
# [3] = tested on: Mus musculus; experiment: In vivo antitumor activity against murine pancreatic adenocarcinoma and measured as number of deaths on a schedule of 5-10 day and at a total dose of 402 mg/kg; assay type: ADME, organism-based; design: dose 402 mg/kg; outline: as §1
# [4] = tested on: Mus musculus; experiment: Ratio of the median tumor weight in the treatment group over the median tumor weight in the control group on a schedule of 5-10 day and at a total dose of 210 mg/kg; assay type: functional
# Outline: (§3)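 Panc-03 murine pancreatic adenocarcinoma in mice, with injectable solutions prepared in water from stock and given within 20 min; chlorohydrins were acidified with 0.05% citric acid. %T/C is median tumor weight of the treated group over that of the control group × 100, calculated when control median tumor weight reaches 1 g. T/C ≤ 42% is taken as significant activity.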
# [5] = tested on: Mus musculus; experiment: In vivo antitumor activity against murine pancreatic adenocarcinoma and measured as number of deaths on a schedule of 5-10 day and at a total dose of 210 mg/kg; assay type: ADME, organism-based; design: dose 210 mg/kg; outline: as §1
# [6] = tested on: Mus musculus; experiment: Ratio of the median tumor weight in the treatment group over the median tumor weight in the control group on a schedule of 5-10 day and at a total dose of 270 mg/kg; assay type: functional; outline: as §2
# [7] = tested on: Mus musculus; experiment: In vivo antitumor activity against murine pancreatic adenocarcinoma and measured as % weight loss on a schedule of 5-10 day and at a total dose of 210 mg/kg; assay type: functional; outline: as §1
# [8] = tested on: Mus musculus; experiment: In vivo antitumor activity against murine pancreatic adenocarcinoma and measured as % weight loss on a schedule of 5-10 day and at a total dose of 402 mg/kg; assay type: functional; outline: as §1
# [9] = tested on: Mus musculus; experiment: In vivo antitumor activity against murine pancreatic adenocarcinoma and measured as % weight loss on a schedule of 5-10 day and at a total dose of 270 mg/kg; assay type: functional; outline: as §1
# [10] = tested on: Mus musculus; experiment: Ratio of the median tumor weight in the treatment group over the median tumor weight in the control group on a schedule of 3,5 days and at a total dose of 1 mg/kg; assay type: functional; outline: as §3
# [11] = tested on: Mus musculus; experiment: In vivo antitumor activity against murine pancreatic adenocarcinoma and measured as number of deaths on a schedule of 3,5 days and at a total dose of 1 mg/kg; assay type: ADME, organism-based; design: dose 1 mg/kg; settings: 120 h; outline: as §1
# [12] = tested on: Mus musculus; experiment: In vivo antitumor activity against murine pancreatic adenocarcinoma and measured as % weight loss on a schedule of 3,5 days and at a total dose of 1 mg/kg; assay type: functional; outline: as §1
# [13] = tested on: Mus musculus; experiment: Ratio of the median tumor weight in the treatment group over the median tumor weight in the control group on a schedule of 3,5 days and at a total dose of 1.6 mg/kg; assay type: functional; outline: as §3
# [14] = tested on: CCRF-CEM; experiment: In vitro growth inhibitory activity in the human CCRF-CEM leukemia cell line.; assay type: functional, cell-based
# Outline: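 CCRF-CEM human leukemia cells in log phase, 4.8 × 10⁴ cells per 2 mL well. Medium was RPMI-1640 with 10% dialyzed FBS and 25 mM HEPES. Compounds were serially diluted 1:3 in DMSO and added to duplicate wells, with DMSO-only controls, at 0.5% final DMSO. Cells were exposed 72 h at 37 °C in humidified 5% CO₂, then counted. IC50 in nM.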
# [15] = tested on: Mus musculus; experiment: In vivo antitumor activity against murine pancreatic adenocarcinoma and measured as number of deaths on a schedule of 3,5 days and at a total dose of 1.6 mg/kg; assay type: ADME, organism-based; design: dose 1.6 mg/kg; settings: 120 h; outline: as §1
# [16] = tested on: Mus musculus; experiment: In vivo antitumor activity against murine pancreatic adenocarcinoma and measured as % weight loss on a schedule of 3,5 days and at a total dose of 1.6 mg/kg; assay type: functional; outline: as §1
# [17] = tested on: Mus musculus; experiment: In vivo antitumor activity against murine pancreatic adenocarcinoma and measured as number of deaths on a schedule of 3 days and at a total dose of 2 mg/kg; assay type: ADME, organism-based; design: dose 2 mg/kg; settings: 72 h; outline: as §1
# [18] = tested on: Mus musculus; experiment: In vivo antitumor activity against murine pancreatic adenocarcinoma and measured as % weight loss on a schedule of 3 days and at a total dose of 2 mg/kg; assay type: functional; outline: as §1
# [19] = tested on: Mus musculus; experiment: Ratio of the median tumor weight in the treatment group over the median tumor weight in the control group on a schedule of 3 days and at a total dose of 2 mg/kg; assay type: functional; outline: as §3
# [20] = tested on: Mus musculus; experiment: In vivo antitumor activity against murine pancreatic adenocarcinoma and measured as number of deaths on a schedule of 1-6 days and at a total dose of 162 mg/kg; assay type: ADME, organism-based; design: dose 162 mg/kg; outline: as §1
# [21] = tested on: Mus musculus; experiment: In vivo antitumor activity against murine pancreatic adenocarcinoma and measured as % weight loss on a schedule of 1-6 days and at a total dose of 72 mg/kg; assay type: functional; outline: as §1
# [22] = tested on: Mus musculus; experiment: In vivo antitumor activity against murine pancreatic adenocarcinoma and measured as % weight loss on a schedule of 1-6 days and at a total dose of 162 mg/kg; assay type: functional; outline: as §1
# [23] = tested on: Mus musculus; experiment: In vivo antitumor activity against murine pancreatic adenocarcinoma and measured as number of deaths on a schedule of 1-6 days and at a total dose of 72 mg/kg; assay type: ADME, organism-based; design: dose 72 mg/kg; outline: as §1
# [24] = tested on: Mus musculus; experiment: Ratio of the median tumor weight in the treatment group over the median tumor weight in the control group on a schedule of 1-6 days and at a total dose of 162 mg/kg; assay type: functional; outline: as §3
# [25] = tested on: Mus musculus; experiment: Ratio of the median tumor weight in the treatment group over the median tumor weight in the control group on a schedule of 1-6 days and at a total dose of 72 mg/kg; assay type: functional; outline: as §3
# [26] = tested on: Mus musculus; experiment: In vivo antitumor activity against murine pancreatic adenocarcinoma and measured as % weight loss on a schedule of 3-10 days and at a total dose of 32 mg/kg; assay type: functional; outline: as §1
# [27] = tested on: Mus musculus; experiment: In vivo antitumor activity against murine pancreatic adenocarcinoma and measured as % weight loss on a schedule of 3-9 days and at a total dose of 42 mg/kg; assay type: functional; outline: as §1
# [28] = tested on: Mus musculus; experiment: In vivo antitumor activity against murine pancreatic adenocarcinoma and measured as number of deaths on a schedule of 3-9 days and at a total dose of 42 mg/kg; assay type: ADME, organism-based; design: dose 42 mg/kg; outline: as §1
# [29] = tested on: Mus musculus; experiment: Ratio of the median tumor weight in the treatment group over the median tumor weight in the control group on a schedule of 3-10 days and at a total dose of 32 mg/kg; assay type: functional; outline: as §3
# [30] = tested on: Mus musculus; experiment: Ratio of the median tumor weight in the treatment group over the median tumor weight in the control group on a schedule of 3-9 days and at a total dose of 42 mg/kg; assay type: functional; outline: as §3
# [31] = tested on: Mus musculus; experiment: In vivo antitumor activity against murine pancreatic adenocarcinoma and measured as number of deaths on a schedule of 3-10 days and at a total dose of 32 mg/kg; assay type: ADME, organism-based; design: dose 32 mg/kg; outline: as §1
# [32] = tested on: Mus musculus; experiment: In vivo antitumor activity against murine pancreatic adenocarcinoma and measured as % weight loss on a schedule of 3,5,7 days and at a total dose of 36 mg/kg; assay type: functional
# Outline: (§4)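 Body weight loss was tracked in mice implanted with the Panc-03 murine pancreatic adenocarcinoma. Injections were given within 20 min of aqueous preparation from stock solutions, with chlorohydrins acidified using 0.05% citric acid.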
# [33] = tested on: Mus musculus; experiment: In vivo antitumor activity against murine pancreatic adenocarcinoma and measured as % weight loss on a schedule of 3,5,7 days and at a total dose of 18 mg/kg; assay type: functional; outline: as §4
# [34] = tested on: Mus musculus; experiment: In vivo antitumor activity against murine pancreatic adenocarcinoma and measured as number of deaths on a schedule of 3,5,7 days and at a total dose of 36 mg/kg; assay type: ADME, organism-based; design: dose 36 mg/kg; settings: 168 h; outline: as §1
# [35] = tested on: Mus musculus; experiment: In vivo antitumor activity against murine pancreatic adenocarcinoma and measured as % weight loss 3,5,7 days and at a total dose of 9 mg/kg; assay type: functional; outline: as §4
# [36] = tested on: Mus musculus; experiment: In vivo antitumor activity against murine pancreatic adenocarcinoma and measured as number of deaths on a schedule of 3,5,7 days and at a total dose of 9 mg/kg; assay type: ADME, organism-based; design: dose 9 mg/kg; settings: 168 h; outline: as §1
# [37] = tested on: Mus musculus; experiment: In vivo antitumor activity against murine pancreatic adenocarcinoma and measured as number of deaths on a schedule of 3,5,7 days and at a total dose of 18 mg/kg; assay type: ADME, organism-based; design: dose 18 mg/kg; settings: 168 h; outline: as §1
# [38] = tested on: Mus musculus; experiment: Ratio of the median tumor weight in the treatment group over the median tumor weight in the control group on a schedule of 3,5,7 days and at a total dose of 9 mg/kg; assay type: functional
# Outline: (§5)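 Mice bearing the drug-sensitive murine pancreatic adenocarcinoma Panc-03. Dosing solutions were made in water from stock solutions and injected within 20 min of preparation; chlorohydrins were acidified with 0.05% citric acid. T/C (%) = median tumor weight of the treated group ÷ median tumor weight of controls × 100, calculated when control median tumor weight reached 1 g.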
# [39] = tested on: Mus musculus; experiment: Ratio of the median tumor weight in the treatment group over the median tumor weight in the control group on a schedule of 3,5,7 days and at a total dose of 18 mg/kg; assay type: functional; outline: as §5
# [40] = tested on: Mus musculus; experiment: Ratio of the median tumor weight in the treatment group over the median tumor weight in the control group on a schedule of 3,5,7 days and at a total dose of 36 mg/kg; assay type: functional; outline: as §5
smiles,measurement,setting,value
COc1ccc(C[C@H]2NC(=O)/C=C/C[C@@H]([C@H](C)[C@@H](O)[C@@H](Cl)c3ccccc3)OC(=O)[C@H](CC(C)C)OC(=O)C(C)(C)CNC2=O)cc1Cl,Death,[1],0
same,T/C,[2],0%
same,Death,[3],0
same,T/C,[4],0%
same,Death,[5],0
same,T/C,[6],0%
same,Weight loss,[7],-5%
same,Weight loss,[8],-6%
same,Weight loss,[9],-5%
COc1ccc(C[C@H]2NC(=O)/C=C/C[C@@H]([C@H](C)[C@@H](O)[C@@H](Cl)c3ccc(CN4CCNCC4)cc3)OC(=O)[C@H](CC(C)C)OC(=O)C(C)(C)CNC2=O)cc1Cl.Cl.Cl,T/C,[10],33%
same,Death,[11],0
same,Weight loss,[12],-3%
same,T/C,[13],0%
same,IC50,[14],0.021 nM
same,Death,[15],0
same,Weight loss,[16],-16%
same,Death,[17],2
same,Weight loss,[18],-26%
same,T/C,[19],8%
COc1ccc(C[C@H]2NC(=O)/C=C/C[C@@H]([C@H](C)[C@@H](O)[C@@H](Cl)c3cccc(C)c3)OC(=O)[C@H](CC(C)C)OC(=O)C(C)(C)CNC2=O)cc1Cl,Death,[20],0
same,IC50,[14],0.3 nM
same,Weight loss,[21],12%
same,Weight loss,[22],7%
same,Death,[23],0
same,T/C,[24],0%
same,T/C,[25],46%
COc1ccc(C[C@H]2NC(=O)/C=C/C[C@@H]([C@H](C)[C@H]3O[C@@H]3c3ccccc3)OC(=O)[C@H](CC(C)C)OC(=O)C(C)(C)CNC2=O)cc1Cl [CRYPTOPHYCIN 52],Weight loss,[26],1.6%
same,IC50,[14],0.022 nM
same,Weight loss,[27],-9.6%
same,Death,[28],3
same,T/C,[29],3%
same,T/C,[30],1%
same,Death,[31],0
COc1ccc(C[C@H]2NC(=O)/C=C/C[C@@H]([C@H](C)[C@@H](O)[C@@H](Cl)c3ccc(COC(=O)CN)cc3)OC(=O)[C@H](CC(C)C)OC(=O)C(C)(C)CNC2=O)cc1Cl.Cl,Weight loss,[32],-20%
same,Weight loss,[33],-4%
same,Death,[34],3
same,Weight loss,[35],-2%
same,IC50,[14],0.013 nM
same,Death,[36],0
same,Death,[37],0
same,T/C,[38],0%
same,T/C,[39],0%
same,T/C,[40],0%

# From ChEMBL document CHEMBL1145831 (J Med Chem, 2003)
